ANO1 block: blocks the mouse calcium-activated chloride channel TMEM16A; Q8BHY3; HEK293 TMEM16A/YFP iodide influx fluorescence, ionomycin; normalized B-score (activity score, 25-100; higher = stronger inhibition) at 10 µM; 310,000 tested, 1.2% active; AID 588511;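 active = ratio plate-corrected score three or more library SD toward inhibition, starting fluorescence score within five deviations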;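 also: score derived from kinetic fluorescence span divided by baseline fluorescence per well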
HTR2A ag: agonists of mouse serotonin 5-HT2A receptor (HTR2A); activation, % at 7.6 µM; P35363; AID 624169; CHO-K1 mHTR2A beta-arrestin complementation, luminescence; percent of 30 µM serotonin response; 360,000 tested, 0.66% active;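 active = activation above a run cutoff, the mean activation of all tested compounds plus 3 SD, cut at about 14% in these data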;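 also: 0% = plate median of compound wells and 100% = 30 µM serotonin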
MC4R barr agon: agonists of human melanocortin 4 receptor (MC4R) beta-arrestin | P32245 | U2OS MC4R beta-arrestin complementation, luminescence; percent of melanotan II response, DMSO zero | activation, % at 8.9 µM | 360,000 tested, 0.98% active;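 active = activation above a per-plate cutoff, the mean activation of sample wells on that plate plus 3 SD, cut at about 8% in these data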
MC4R antag cAMP: antagonists of human melanocortin 4 receptor (MC4R) | P32245 | MC4R-expressing cells, MTII-stimulated cAMP, LANCE TR-FRET | inhibition, % at 6.5 µM | 360,000 tested, 0.48% active | AID 540295;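 active = inhibition above its plate's cutoff, the mean of tested wells on that plate plus 3 SD, cut at about 29% in these data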;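 also: 0% = Melanotan II alone and 100% = Melanotan II plus saturating MCL0020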
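Assay system: U2OS-MC4R stable cell line; Also added: Melanotan II; Technique: Eu-cAMP/anti-cAMP TR-FRET, emission 671 nm; Times: 30-min compound, 1-h challenge, 1-h detection, room temperature.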
TMEM16A act: mouse TMEM16A channel activation, primary screen; 340,000 tested, 0.3% active; B-score at 10 µM; AID 623877; HEK293 TMEM16A/YFP-H148Q/I152L, iodide quench fluorescence; active compounds read low; Q8BHY3;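 active = fluorescence-ratio B-score plate-corrected deviation score at least 3 library SD below zero, with starting fluorescence score within 5 deviations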;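 also: channel opened by trigger with iodide after compound preincubation; score built on the fluorescence ratio of max minus min over baseline; more negative score means more quench and so TMEM16A activation or potentiation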
MIN6 prolif: MIN6 beta-cell proliferation induction | proliferation, % at 10 µM | 330,000 tested, 0.29% active | MIN6 cells proliferation, ATPlite luminescence, 48 h; cells starved in 0.2% serum; 100% = growth in 10% serum;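 active = compounds whose signal lies at least 3.5 SD above the mean of all wells on their plate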;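 also: 0% = DMSO-treated cells in low-serum medium and 100% = 10% serum control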
TMEM16A reconf: TMEM16A (mouse) chloride channel inhibition, re-confirmation | shares compounds with ANO1 block | HEK293 TMEM16A/YFP-H148Q, iodide quench fluorescence; ionomycin added to raise cell calcium | inhibition, % at 10 µM | 2,300 tested, 39% active;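 active = mean duplicate percent inhibition, scaled so buffer wells are 0 and the reference blocker 100, over three buffer SD above buffer mean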
HEK293 Ca mobil: alters calcium mobilization in TMEM16A HEK293 cells, counter-screen | shares compounds with ANO1 block | TMEM16A/YFP HEK293, Fluo4 calcium mobilization | calcium response (% of ionomycin), % at 10 µM | 2,300 tested, 2% active | AID 652231;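 active = duplicate-averaged calcium signal over 20% of the ionomycin maximum, relative to buffer baseline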;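 also: each well's signal is peak minus trough fluorescence divided by its pre-addition baseline; 0% = buffer wells and 100% = ionomycin wells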
YFP-HEK293 quench: counter-screen for TMEM16A inhibitors: effect in parental YFP-HEK293 cells; shares compounds with ANO1 block; 2,300 tested, under 10 active; iodide YFP quench, ionomycin; YFP ratio F(max-min)/F0 at 10 µM;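 active = yellow fluorescent protein signal ratio exceeding the buffer control mean by over 5 SD of those controls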;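 also: ratio is mean of duplicate wells from kinetic YFP trace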
ClC-1 inh: rat ClC-1 inhibition, TMEM16A specificity screen. shares compounds with ANO1 block. CHO ClC-1-YFP, iodide influx fluorescence quench; iodide control reads 0, buffer control 100. ratio percent, % at 10 µM. 2,300 tested, under 10 active;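 active = duplicate-mean ratio percent above the mean of iodide-only control wells, which defines zero, plus 5 of their SD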;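 also: higher percent means stronger block of ClC-1 iodide influx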
Starred values were filed as active, the others as inactive; i = inactive; . = no result given; ! = a repeat was not active. Hits are enriched below; roughly 3.4% of the tested compounds scored in any of these assays.

SMILES	ANO1 block	HTR2A ag	MC4R barr agon	MC4R antag cAMP	TMEM16A act	MIN6 prolif	TMEM16A reconf	HEK293 Ca mobil	YFP-HEK293 quench	ClC-1 inh
CCOc1ccc(-c2nc(CSCC(=O)N3CCN(c4cccc(OC)c4)CC3)c(C)o2)cc1	100*	5	1	8	i	-4	26%*	i	-0.91	-14
O=C(Nc1nc(-c2cccs2)cs1)c1ccc(S(=O)(=O)N2CCCC2)cc1	25*	-4	-1	15	i	-4	i	i	-1.3	-14
CC(=O)N1c2ccc(S(=O)(=O)NCC3CCC(C(=O)NCc4ccco4)CC3)cc2CC1C (centres undefined)	i	-3	-1	2	i	-2	.	.	.	.
CCOC(=O)c1sc(NC(=O)CSc2nc3c(cc2C#N)CCCCCC3)c(C#N)c1C	100*	0	1	9	i	-6	i	i	-1.5	-6
COCCN1CCN(c2cc(-c3ccccc3)nc3cc(-c4cccc(F)c4)nn23)CC1	100*	3	1	7	i	-4	i	i	-1.1	-9
O=C(Nc1c2c(nn1-c1cccc(Cl)c1)CS(=O)(=O)C2)c1ccc2c(c1)OCO2	i	0	-4	3	i	-1	.	.	.	.
CS(=O)(=O)N1CCc2cc(-c3csc(NC(=O)Cc4cccs4)n3)ccc21	25*	6	1	20	i	-4	31%*	i	-0.89	-5
COc1ccc(OC)c(NC(=O)COC(=O)CCc2nc3ccccc3c(=O)[nH]2)c1	.	-5	-1	-2	i	4	.	.	.	.
CCOC(=O)c1ccc(NC(=O)CSc2ccc(-c3cccnc3)nn2)cc1	25*	-5	-3	4	i	-3	i	i	-1.1	-5
CC(C)C(C(=O)NCc1ccccc1)N1CCN(c2ccccc2F)CC1 (centres undefined)	.	-6	.	.	.	.	.	.	.	.
Cc1ccnc(Nc2nc(-c3ccc(F)cc3)cs2)c1	100*	-3	1	-3	i	-5	i	i	-1.1	-2
COc1ccc(NC(=O)CN(c2cc(C)cc(C)c2)S(=O)(=O)c2c(C)noc2C)cc1	100*	0	2	2	i	-5	i	i	-1.1	0
CCOC(=O)C1(Cc2ccccc2Cl)CCN(Cc2csc(C(C)=O)c2)CC1	25*	-1	-4	2	i	-5	i	i	-1.1	-9
COc1ccccc1C1=NOC(Cn2c(NCC3CCCO3)nc3c2c(=O)n(C)c(=O)n3C)C1 (centres undefined)	i	5	-1	5	i	-3	i	i	-1	-10
CCCCOc1ccc(C(=O)N2CC(C)OC(C)C2)cc1 (centres undefined)	i	4	-1	2	i	0	i	i	-1	-5
O=C1/C(=C/c2ccc(O)c(O)c2)Oc2cc(O)ccc21	i	-4	1	-33	i	-1	20%*	34%*	-1.5	-62
CC(C)[C@H](NC(=O)N1CCn2c1nc1ccccc12)C(=O)N1CCCCC1	i	-4	1	2	i	0	.	.	.	.
COc1ccc(-c2cc(C(F)(F)F)c3c(=O)n(-c4ccccc4)[nH]c3n2)cc1	100*	0	-1	17	i	-2	23%*	i	-1.2	-4
COC(=O)c1ccc(NC(=O)CCN2CCCCC2)cc1	25*!	-6	0	16	i	-1	i	i	-0.89	-22
COCCNC(=O)C1(C)CCCN(C(=O)c2ccco2)C1 (centres undefined)	.	-4	-2	5	.	.	.	.	.	.
O=C(Nc1cccc(C(F)(F)F)c1)c1ccc(Cn2cc(Br)cn2)o1	100*	-5	1	-5	i	-5	49%*	i	-1.1	-12
Cc1nc2ccc(NC(=O)c3sccc3C)cc2s1	25*	-2	-2	5	i	1	i	i	-0.92	-8
Cc1ccc(NC(=O)CSc2nc3ccccc3c3nc(CCc4c(C)n[nH]c4C)nn23)cc1F	25*	5	2	7	i	-6	29%*	i	-0.99	-15
O=C(NCC1(N2CCOCC2)CCCCC1)c1ccc(Cl)c(S(=O)(=O)NCc2ccco2)c1	100*	-5	1	-4	i	-3	i	i	-1	-7
Cc1nc(NS(=O)(=O)c2ccc(Cl)s2)c2c3c(sc2n1)CCCC3	25*	2	-1	-5	i	-6	17%*	i	-0.91	-26
SMILES	ANO1 block	HTR2A ag	MC4R barr agon	MC4R antag cAMP	TMEM16A act	MIN6 prolif	TMEM16A reconf	HEK293 Ca mobil	YFP-HEK293 quench	ClC-1 inh
CCc1nn(C(CC)C(=O)NCc2cccc(OC)c2)c(=O)c2cc3occc3n12 (centres undefined)	i	2	-2	-1	i	8	.	.	.	.
COC(=O)C(Cc1ccc(OC(=O)c2ccc(Cl)cc2)cc1)N1Cc2ccccc2C1=O (centres undefined)	100*	-2	0	0	i	-4	24%*	i	-0.96	-17
CCOC1=C2CN(S(=O)(=O)c3ccc(C)cc3)C(c3cccc(Cl)c3)CC2NC(c2ccccc2)C1 (centres undefined)	.	-7	.	.	.	.	.	.	.	.
COc1ccc2cc1Oc1ccc(cc1)C[C@H]1c3c(cc(OC)c4c3Oc3c(ccc5c3[C@H](C2)N(C)CC5)O4)CCN1C	.	-7	4	5	i	-6	.	.	.	.
COc1ccc(C(C)=O)cc1COC(=O)Cc1cc(OC)c(OC)c(OC)c1	i	5	0	22	i	0	.	.	.	.
Cc1ccc(-c2noc(C3CCCN(C(=O)c4c(F)cccc4F)C3)n2)cc1 (centres undefined)	i	-4	2	14	.	-3	.	.	.	.
COC(=O)c1cc(COc2ccc3oc(C)c(C(=O)OC)c3c2)c(C)o1	100*	3	0	0	i	-1	i	i	-1.2	-11
COc1ccc(N(CC(=O)NCCSCc2ccccc2Cl)S(C)(=O)=O)cc1Cl	i	-8	0	6	i	-1	.	.	.	.
CCN1CCC(O)(C(C(=O)OC)c2ccccc2)CC1 (centres undefined)	.	-8	-1	9	i	.	.	.	.	.
O=C(Nc1cccc(C(F)(F)F)c1)c1cccnc1NCCc1ccccc1	25*	-5	0	6	i	-3	i	i	-1.1	-5
COCCN(C(=O)CCC(=O)Nc1nccs1)C(C(=O)NC(C)(C)C)c1ccc(F)cc1 (centres undefined)	100*	5	-1	9	i	-2	i	i	-1.1	0

High-throughput results from PubChem.
